Measured values collected from several papers.
Compare with care: the assays were run in different laboratories.
Target: Muscarinic acetylcholine receptor M2 (CHRM2, Homo sapiens, UniProt P08172)
Concentration: 10 µM
Residues used in one study (P08172 1-466): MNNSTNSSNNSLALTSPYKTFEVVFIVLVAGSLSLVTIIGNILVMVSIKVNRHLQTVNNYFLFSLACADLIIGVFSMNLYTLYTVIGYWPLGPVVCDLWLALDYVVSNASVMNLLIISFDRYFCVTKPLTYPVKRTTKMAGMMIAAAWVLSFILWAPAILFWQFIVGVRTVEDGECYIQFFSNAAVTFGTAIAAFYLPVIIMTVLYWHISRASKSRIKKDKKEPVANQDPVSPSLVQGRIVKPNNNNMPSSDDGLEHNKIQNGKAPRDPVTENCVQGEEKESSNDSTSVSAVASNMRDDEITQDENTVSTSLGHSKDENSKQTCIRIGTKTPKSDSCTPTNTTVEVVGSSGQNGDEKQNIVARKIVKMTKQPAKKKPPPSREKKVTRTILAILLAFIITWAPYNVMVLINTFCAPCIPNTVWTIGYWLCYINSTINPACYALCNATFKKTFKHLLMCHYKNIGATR

CC(C)N1CCC[C@H]1CNC(=O)c1cn(C2CCCC2)c(=O)c2c1c1ccccc1n2C — inhibition (ligand displacement, radioligand): 1%
Nc1ncc(-c2nc(N3CCOCC3)nc(N3CCOCC3)n2)c(C(F)F)n1 — remaining signal (cell-free assay, radioligand): 117%
Cc1c(N2CCNCC2)nc2ccc(Br)cc2c1C(=O)NC[C@H](CCC(=O)O)c1ccccc1Cl — inhibition (ligand displacement): 13.8%
c1ccc(C(NCCNC(c2ccccc2)c2ccccc2)c2ccccc2)cc1 — inhibition (cell-free assay): 45%
Cn1cncc1[C@@](O)(COc1ccc(C#N)cc1-c1ccc(OC(F)(F)F)cc1)c1ccc(C#N)cc1 — inhibition (ligand displacement): -11.9%
COCc1c(-c2cc3cc(C)cc(OC)c3s2)c2c(N)ncnn2c1CN1CCNC(=O)C1 — inhibition (ligand displacement, radioligand): -1%
C[C@H](C(=O)N[C@H]1COc2ccccc2[C@@H]1S(C)(=O)=O)c1ccc(F)cc1 — inhibition (cell-free assay): 5%
Clc1ccc2c(C3CCN(CCc4c[nH]c5ccccc45)CC3)c[nH]c2c1 — inhibition (ligand displacement, radioligand): 15%
CN1CC[C@]2(C)c3cc(OC(=O)Nc4ccccc4)ccc3N(C)[C@H]12 — inhibition (ligand displacement, radioligand): 0%
CCN(CC)CCCC[C@H](NC(=O)[C@H](CC(C)C)NC(=O)[C@H](C)NC(=O)[C@H](Cc1ccccc1)NC(=O)c1ccc(C(C)(C)C)cc1)C(=O)N[C@@H](CO)C(=O)OC — inhibition (ligand displacement, radioligand): -6%
